From ChEMBL document CHEMBL3044648, “Quantitative structure-activity relationships of monoterpenoid binding activities to the housefly GABA receptor” (2012) come the findings set out here.

The target of assay [1] is T1, GABA receptor subunit (Musca domestica) (UniProt Q75NA5).
T1 sequence (whole entry): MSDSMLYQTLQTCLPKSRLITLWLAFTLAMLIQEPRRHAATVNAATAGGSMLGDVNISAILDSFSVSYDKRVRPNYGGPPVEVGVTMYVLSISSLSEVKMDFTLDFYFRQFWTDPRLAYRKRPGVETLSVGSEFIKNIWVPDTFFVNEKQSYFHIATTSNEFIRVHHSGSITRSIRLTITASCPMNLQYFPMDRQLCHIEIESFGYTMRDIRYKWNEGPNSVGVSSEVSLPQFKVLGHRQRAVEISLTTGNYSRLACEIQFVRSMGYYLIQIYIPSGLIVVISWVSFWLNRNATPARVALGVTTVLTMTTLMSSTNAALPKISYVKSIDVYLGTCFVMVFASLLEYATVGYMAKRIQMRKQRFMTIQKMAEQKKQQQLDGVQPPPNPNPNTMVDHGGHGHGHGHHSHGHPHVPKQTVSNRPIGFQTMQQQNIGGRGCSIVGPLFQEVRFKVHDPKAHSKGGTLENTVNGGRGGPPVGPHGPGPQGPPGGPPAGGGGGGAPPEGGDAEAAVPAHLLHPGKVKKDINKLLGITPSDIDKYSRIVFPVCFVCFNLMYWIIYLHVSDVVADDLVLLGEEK
Description: Displacement of [3H]TBOB binding to GABA receptor in Musca domestica (house fly) heads homogenates assessed as [3H]TBOB binding at 500 uM incubated for 90 min by scintillation counting method. An outline of the steps: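 House fly head membranes (homogenized in 10 mM Tris-HCl pH 7.5 with 0.25 M sucrose, pelleted at 25,000xg, resuspended in 10 mM phosphate pH 7.5 with 300 mM NaCl); 20 µg protein incubated 90 min at 20 °C with 4 nM [³H]-TBOB and 500 µM monoterpenoid; GF/B filtration; nonspecific binding with 100 µM picrotoxin; specific binding as % of untreated; at least three repeats, mean ± SEM.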
In general terms: Loss of bound radioactivity is the signal in a displacement assay; it reports binding, not function.

The test system of a further assay is Musca domestica. Briefly: Toxicity to Musca domestica (house fly) applied to pronotum assessed as compound level per fly causing insect mortality measured after 24 hr. Format: functional.

In the case of `CC1=CC[C@@H](C(C)(C)O)CC1`, the Activity in assay [1] is 95%. Consider `COC(=O)c1ccccc1O` [METHYL SALICYLATE], for which the LD50 in the assay with Musca domestica was found to be 41.2 µg. The Activity in assay [1] was 103%. `O=C(O)/C=C/c1ccccc1`: the Activity in assay [1] is 101%. With `CC12CCC(CC1=O)C2(C)C` (stereo not given) [CAMPHOR], the LD50 in the assay with Musca domestica worked out at 149.5 µg. Moreover, the Activity in assay [1] turned out to be 70%. In the case of `C=CCc1ccc(O)c(OC)c1` [EUGENOL], the LD50 with Musca domestica was 46.4 µg. Moreover, the Activity in assay [1] is 88%. For the compound `CCC(=O)OCCc1ccccc1` [PHENETHYL PROPIONATE], the LD50 in the assay on Musca domestica is 66.6 µg. For the same compound, the Activity in assay [1] is 95%. On to `Cc1ccc(C(C)C)cc1` [P-CYMENE], for which, in the assay with Musca domestica, the LD50 came to 94.7 µg. Besides, the Activity in assay [1] turned out to be 90%. For the compound `CC(C)[C@H]1CC[C@H](C)CC1=O` (relative stereo), the Activity in assay [1] was 86%. Regarding `C=CC(C)(O)CCC=C(C)C` (stereo not given) [LINALOOL], the LD50 in the assay on Musca domestica was 72.3 µg. Moreover, the Activity in assay [1] came out at 124%. As for `COc1cc(C=O)ccc1O` [VANILLIN], the LD50 with Musca domestica is over 500 µg. The Activity in assay [1] is 82%. Consider `CC(C)C12CCC(C)(CC1)O2` [1,4-CINEOLE], for which, in the assay on Musca domestica, the LD50 came out at 151.7 µg. The Activity in assay [1] was 117%. Consider `Cc1ccc(C(C)C)cc1O` [CARVACROL], for which the LD50 in the assay with Musca domestica worked out at 60.1 µg. Besides, the Activity in assay [1] came to 156%. The corresponding values for `CC(C)=CCC[C@@H](C)CC=O` [CITRONELLAL] are 46.8 µg and 92%.

Consider `CC1CCC(C(C)C)C(O)C1` (stereo not given) [MENTHOL], for which the LD50 in the assay on Musca domestica came out at 128.9 µg. Besides, in assay [1], the Activity was 80%.

For `O=Cc1ccc2c(c1)OCO2` [PIPERONAL], the LD50 with Musca domestica is 36.1 µg. Moreover, in assay [1], the Activity amounted to 93%. Turning to `C=C(C)C1CCC2(C)OC2C1` (stereo not given) [LIMONENE OXIDE], the LD50 in the assay on Musca domestica came to 67.8 µg. The Activity in assay [1] was 141%. Take `C=C(C)[C@H]1CC=C(C)CC1` [D-LIMONENE]: in the assay with Musca domestica, the LD50 was 89.4 µg. Further, the Activity in assay [1] was 86%. On to `CC(C)=C1CC[C@@H](C)CC1=O` [PULEGONE], for which, in the assay on Musca domestica, the LD50 was 92.2 µg. In addition, the Activity in assay [1] worked out at 132%. With `C=CCc1ccc2c(c1)OCO2` [SAFROLE], the LD50 in the assay on Musca domestica worked out at 18.3 µg. Moreover, the Activity in assay [1] was determined as 43%. For the compound `CC(C)=CCCC(C)CC(=O)O` (stereo not given) [CITRONELLIC ACID], in the assay with Musca domestica, the LD50 is 25.2 µg. In assay [1], the Activity was determined as 138%. `Cc1ccc(C(C)C)c(O)c1`: the Activity in assay [1] was found to be 180%.

In the case of `CC12CCC(CC1)C(C)(C)O2` [EUCALYPTOL], the LD50 with Musca domestica was 63.2 µg. The Activity in assay [1] turned out to be 122%.
